The source made the active and inactive calls. The rule behind the calls is not given here.
Key:
[1] = system: Respiratory syncytial virus; assay: Antiviral activity against RSV infected human Hep2 cells assessed as reduction of plaque formation pretreated 2 hrs before viral infection; assay type: functional, organism-based; details: HEp-2
In short: (§1)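 Plaque reduction in HEp-2 cells with compound added either 2 h before infection or 6 h after. Duplicate wells per dilution. Percent plaque reduction calculated against compound-free infected wells. Four independent experiments.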

[2] = system: Respiratory syncytial virus; assay: Antiviral activity against RSV infected human Hep2 cells assessed as reduction of plaque formation treated 6 hrs after viral infection; assay type: functional, organism-based; details: HEp-2; in short: as §1
[3] = system: Respiratory syncytial virus; assay: Antiviral activity against RSV infected human Hep2 cells assessed as plaque reduction […] by plaque reduction assay; assay type: functional, HEp-2; set-up: scale not given: the % may be the effect or the level left
[4] = system: Respiratory syncytial virus; assay: Antiviral activity against RSV RSS infected human Hep2 cells assessed as inhibition of virus-induced cell death after 6 days by XTT assay; assay type: functional, organism-based; details: HEp-2, 144 h
In short: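 HEp-2 cells seeded at 4 × 10³ per well in DMEM with 10% FBS, infected next day with RSV RSS dosed to give about 80% cytopathic effect by day 6. Serial compound dilutions (top 10 μM, 0.5% DMSO) present throughout. Viability read by XTT reduction after 6 days. EC50 taken as 50% reduction in virus-induced cell death.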

[5] = system: Respiratory syncytial virus; assay: Antiviral activity against RSV RSS infected human Hep2 cells assessed as reduction of viral antigen synthesis after 3 days by ELISA; assay type: functional, organism-based; details: HEp-2, 72 h
In short: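 HEp-2 cells seeded at 5 × 10³ per well in DMEM/10% FBS for 24 h, infected with RSV RSS at MOI about 0.02, serial compound dilutions for 3 days. Cells fixed and permeabilised in methanol-acetone, blocked in milk-Tween. Probed with mouse anti-RSV monoclonal then HRP anti-mouse. Developed with o-phenylenediamine/H2O2, absorbance […].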

[6] = system: Respiratory syncytial virus; assay: Antiviral activity against RSV RSS infected human Hep2 cells after 5 days by plaque reduction assay; assay type: functional, organism-based; details: HEp-2, 120 h
In short: (§2)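 HEp-2 monolayers in six-well plates infected with 0.2 ml of 500 PFU/ml virus. After 2 h, overlaid with DMEM, 2% FBS, 0.6% agarose plus compound dilution series. Incubated 5 days, formaldehyde-fixed, plaques stained with methylene blue or immunostained and counted. Activity expressed as percent of plaques in untreated infected wells.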

[7] = system: Respiratory syncytial virus; assay: Antiviral activity against RSV Long infected human Hep2 cells after 5 days by plaque reduction assay; assay type: functional, organism-based; details: HEp-2, 120 h; in short: as §2
[8] = system: Respiratory syncytial virus; assay: Antiviral activity against RSV B infected human Hep2 cells after 5 days by plaque reduction assay; assay type: functional, organism-based; details: HEp-2, 120 h; in short: as §2
[9] = Cytotoxicity against RSV RSS infected human Hep2 cells after 6 days by XTT assay; assay type: cell-based, HEp-2
[10] = Therapeutic index, CC50 for human Hep2 cells to EC50 for RSV RSS; assay type: cell-based, HEp-2; details: read-out: Ratio CC50/EC50
In short: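 Ratio of CC50 from uninfected HEp-2 XTT control plates to EC50 from RSV RSS-infected XTT plates, both read after 6 days.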

[11] = system: Respiratory syncytial virus; assay: Antiviral activity against DMSO-passaged wild type RSV RSS infected human Hep2 cells by plaque reduction assay; assay type: functional, organism-based; details: HEp-2; in short: as §2
[12] = system: Respiratory syncytial virus; assay: Antiviral activity against plaque picked RSV604-resistant RSV RSS from passage 2 in human Hep2 cells by plaque reduction assay; assay type: functional, organism-based; details: HEp-2; in short: as §2
[13] = system: Respiratory syncytial virus; assay: Drug resistance, ratio of EC50 for plaque picked RSV604-resistant RSV RSS from passage 2 to EC50 for DMSO-passaged wild type RSV RSS; assay type: functional
[14] = system: Respiratory syncytial virus; assay: Drug resistance, ratio of EC50 for plaque picked A-33903-resistant RSV RSS from passage 2 to EC50 for DMSO-passaged wild type RSV RSS; assay type: functional
[15] = system: Respiratory syncytial virus; assay: Antiviral activity against RSV RSS M2 mutant infected human Hep2 cells after 5 days by plaque reduction assay; assay type: functional, organism-based; details: HEp-2, 120 h; in short: as §2
[16] = system: Respiratory syncytial virus; assay: Antiviral activity against RSV RSS with N protein N105D mutation in human Hep2 cells after 5 days by plaque reduction assay; assay type: functional, organism-based; details: HEp-2, 120 h; in short: as §2
[17] = system: Respiratory syncytial virus; assay: Antiviral activity against RSV RSS with N protein […] mutation in human Hep2 cells after 5 days by plaque reduction assay; assay type: functional, organism-based; details: HEp-2, 120 h; in short: as §2
[18] = system: Respiratory syncytial virus; assay: Antiviral activity against RSV RSS with N protein L139I mutation in human Hep2 cells after 5 days by plaque reduction assay; assay type: functional, organism-based; details: HEp-2, 120 h; in short: as §2
[19] = system: Respiratory syncytial virus; assay: Antiviral activity against RSV RSS with N protein I129L plus L139I mutant mutation in human Hep2 cells after 5 days by plaque reduction assay; assay type: functional, organism-based; details: HEp-2, 120 h; in short: as §2
[20] = system: Respiratory syncytial virus; assay: Drug resistance, ratio of EC50 for RSV RSS M2 mutant to EC50 for wild type RSV RSS; assay type: functional
[21] = system: Respiratory syncytial virus; assay: Drug resistance, ratio of EC50 for RSV RSS with N protein N105D mutation to EC50 for wild type RSV RSS; assay type: functional
[22] = system: Respiratory syncytial virus; assay: Drug resistance, ratio of EC50 for RSV RSS with N protein L139I mutation to EC50 for wild type RSV RSS; assay type: functional
[23] = system: Respiratory syncytial virus; assay: Antiviral activity against RSV A2 infected human Hep2 cells after 5 days by plaque reduction assay; assay type: functional, organism-based; details: A2, HEp-2, 120 h; in short: as §2
Bovine orthopneumovirus = assay: Antiviral activity against bovine RSV snook infected human Hep2 cells after 5 days by plaque reduction assay; assay type: functional, organism-based, Bovine respiratory syncytial virus; details: HEp-2, 120 h; in short: as §2
[24] = system: Pneumonia virus of mice 15; assay: Antiviral activity against Pneumonia virus of mice 15 infected human Hep2 cells after 5 days by plaque reduction assay; assay type: functional, organism-based; details: murine pneumonia virus, HEp-2, 120 h; in short: as §2
Human respirovirus 1 = assay: Antiviral activity against Parainfluenza virus type 1 infected human Hep2 cells after 5 days by plaque reduction assay; assay type: functional, organism-based; details: Human respirovirus 1, HEp-2, 120 h; in short: as §2
Human respirovirus 3 = assay: Antiviral activity against Parainfluenza virus type 3 infected human Hep2 cells after 5 days by plaque reduction assay; assay type: functional, organism-based; details: Human respirovirus 3, HEp-2, 120 h; in short: as §2
Metapneumovirus = assay: Antiviral activity against human Metapneumovirus infected human Hep2 cells after 5 days by plaque reduction assay; assay type: functional, organism-based; details: HEp-2, 120 h; in short: as §2
[25] = system: Respiratory syncytial virus; assay: Antiviral activity against RSV A isolates infected human Hep2 cells after 5 days by plaque reduction assay; assay type: functional, organism-based; details: HEp-2, 120 h; in short: as §2
[26] = system: Respiratory syncytial virus; assay: Antiviral activity against RSV B isolates infected human Hep2 cells after 5 days by plaque reduction assay; assay type: functional, organism-based; details: HEp-2, 120 h; in short: as §2
[27] = system: Respiratory syncytial virus; assay: Drug resistance, ratio of EC50 for RSV RSS with N protein I129L plus L139I mutant mutation to EC50 for wild type RSV RSS; assay type: functional
[28] = system: Respiratory syncytial virus; assay: Antiviral activity against recombinant RSV expressing GFP infected HAE cells assessed as inhibition of viral replication at 2 uM by fluorescence microscopy; assay type: functional, organism-based
[29] = system: Respiratory syncytial virus; assay: Antiviral activity against recombinant RSV expressing GFP infected HAE cells assessed as inhibition of viral replication at 1 uM by fluorescence microscopy; assay type: functional, organism-based
[30] = system: Respiratory syncytial virus; assay: Antiviral activity against recombinant RSV expressing GFP infected HAE cells assessed as inhibition of viral replication at 10 uM by fluorescence microscopy; assay type: functional, organism-based
[31] = system: Respiratory syncytial virus; assay: Antiviral activity against recombinant RSV expressing GFP infected HAE cells assessed as inhibition of viral replication at 20 uM by fluorescence microscopy; assay type: functional, organism-based
[32] = system: Respiratory syncytial virus; assay: Antiviral activity against recombinant RSV expressing GFP infected HAE cells assessed as lack of viral replication-dependent green fluorescence level at 2 uM by fluorescence microscopy; assay type: functional, organism-based
[33] = system: Respiratory syncytial virus; assay: Antiviral activity against recombinant RSV expressing GFP infected HAE cells assessed as lack of viral replication-dependent green fluorescence level at 10 uM by fluorescence microscopy; assay type: functional, organism-based
[34] = system: Respiratory syncytial virus; assay: Antiviral activity against recombinant RSV expressing GFP infected HAE cells assessed as lack of viral replication-dependent green fluorescence level at 20 uM by fluorescence microscopy; assay type: functional, organism-based
[35] = Cytotoxicity against recombinant RSV expressing GFP infected HAE cells at 20 uM for 7 days; assay type: cell-based; details: human, 168 h
In short: (§3)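 Differentiated human airway epithelial cultures exposed to 20 μM compound for 7 days. Scored for gross cytotoxicity, leakage of basolateral fluid to the apical surface, and cilium beat frequency.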

[36] = Toxicity in recombinant RSV expressing GFP infected HAE cells assessed as leakage of basolateral fluid to apical surface at 20 uM for 7 days; details: human, 168 h; in short: as §3
[37] = Toxicity in recombinant RSV expressing GFP infected HAE cells assessed as alteration of cilium beat frequency at 20 uM for 7 days; details: human, 168 h; in short: as §3
[38] = system: Respiratory syncytial virus; assay: Antiviral activity against 0.02 MOI RSV RSS infected human Hep2 cells assessed as inhibition of virus-induced cell death after 6 days by XTT assay; assay type: functional, organism-based; details: HEp-2, 144 h
[39] = system: Respiratory syncytial virus; assay: Antiviral activity against 1.5 MOI RSV RSS infected human Hep2 cells assessed as inhibition of virus-induced cell death after 6 days by XTT assay; assay type: functional, organism-based; details: HEp-2, 144 h
[40] = system: Respiratory syncytial virus; assay: Antiviral activity against plaque picked A-33903-resistant RSV RSS from passage 2 in human Hep2 cells by plaque reduction assay; assay type: functional, organism-based; details: HEp-2; in short: as §2
[41] = Cytotoxicity against RSV RSS infected human Hep2 cells up to 50 uM after 6 days by XTT assay; assay type: cell-based; details: hep-2, 144 h
In short: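 Uninfected cell-control plates run in parallel with the RSV XTT assay. HEp-2 cells at 4 × 10³ per well in DMEM/10% FBS, serial compound dilutions with 0.5% DMSO, 6 days. Viability by XTT. CC50 is the concentration giving 50% compound-induced cell death.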

O=c1n(Cc2nc3ccccc3n2CCCCO)c2cnccc2n1C1CC1
Activity [1]: Active
Activity [2]: inactive
Activity [3]: 50%

COc1cc(S(C)(=O)=O)ccc1C(=O)N[C@H]1N=C(c2ccccc2)c2ccccc2NC1=O
EC50 [4]: 0.5 µM
EC50 [5]: 1.3 µM
EC50 [6]: 0.5 µM
EC50 [7]: 0.39 µM
EC50 [8]: 0.43 µM
CC50 at 144 h [9]: > 50 µM
selectivity ratio [10]: > 100
EC50 [11]: 0.4 µM
EC50 [12]: 16.9 µM
fold change (FC) [13]: 42.3

O=C(Nc1ccccc1F)N[C@H]1N=C(c2ccccc2)c2ccccc2NC1=O [RSV-604]
fold change (FC) [14]: 3.9
EC50 [15]: 1.14 µM
EC50 [16]: 4.78 µM
EC50 [17]: 6.03 µM
EC50 [18]: 6.7 µM
EC50 [19]: > 20 µM
fold change (FC) [20]: 1.2
fold change (FC) [21]: 5
fold change (FC) [22]: 7
EC50 [4]: 0.86 µM
EC50 [5]: 1.7 µM
EC50 [6]: 0.9 µM
EC50 [7]: 0.8 µM
EC50 [23]: 0.5 µM
EC50 [8]: 0.6 µM
CC50 at 144 h [9]: > 50 µM
selectivity ratio [10]: > 58
EC50 (Bovine orthopneumovirus): 0.3 µM
EC50 [24]: > 50 µM
EC50 (Human respirovirus 1): > 50 µM
EC50 (Human respirovirus 3): > 50 µM
EC50 (Metapneumovirus): > 50 µM
EC50 [25]: 0.8 µM
EC50 [26]: 0.8 µM
Activity [1]: Active
Activity [2]: Active
EC50 [11]: 0.6 µM
fold change (FC) [27]: >20
Activity [28]: Active
Activity [29]: Active
Activity [30]: Active
Activity [31]: Active
Activity [32]: Active
Activity [33]: Active
Activity [34]: Active
Activity [35]: Not Active
Activity [36]: Not Active
Activity [37]: Not Active
EC50 [38]: 1.4 µM
EC50 [39]: 2.55 µM
EC50 [12]: 30.4 µM
fold change (FC) [13]: 50.7
EC50 [40]: 2.7 µM

CC(=O)NC1N=C(c2ccccc2)c2ccccc2NC1=O (stereo not given)
fold change (FC) [14]: 3.1
EC50 [4]: 9.6 µM
EC50 [5]: 10.1 µM
EC50 [6]: 9.7 µM
EC50 [7]: 7.2 µM
EC50 [23]: 15.1 µM
EC50 [8]: 3.5 µM
CC50 at 144 h [9]: > 50 µM
selectivity ratio [10]: > 5
Activity [41]: Non-toxic
EC50 [11]: 8.1 µM
EC50 [12]: > 100 µM
fold change (FC) [13]: >12.3
EC50 [40]: 27.6 µM
